Test results from ChEMBL document CHEMBL4808183, “Betulonic Acid Derivatives Interfering with Human Coronavirus 229E Replication via the nsp15 Endoribonuclease” (J Med Chem, 2021).
Active and inactive are the calls of the source.

Assays:
[1] = Antiviral activity against Human coronavirus 229E infected in human embryonic lung fibroblast cells assessed as reduction in virus-induced cytopathic effect incubated for 5 days by microscopy; assay type: functional, cell-based; conditions: 120 h
Outline: (§1)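 Confluent HEL cell cultures given serial compound dilutions together with HCoV-229E at MOI 100 and held 5 days at 35 °C. Virus-induced CPE was scored by microscopy. MTS reagent was then added and absorbance at 490 nm read 24 h later. EC50 was taken from the MTS or microscopic read-out and CC50 from MTS. SI = CC50/EC50, both by MTS. Mean ± SEM of three independent experiments.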

[2] = tested on: Sindbis virus; experiment: Antiviral activity against Sindbis virus; assay type: functional, organism-based
[3] = Selectivity index, ratio of CC50 for cytotoxicity against mock-infected human embryonic lung fibroblast cells incubated for 5 days by MTS assay to EC50 for antiviral activity against Human coronavirus 229E infected in human embryonic lung fibroblast cells assessed as reduction in virus-induced cytopathic effect incubated for 5 days by MTS cell viability assay; assay type: toxicity, cell-based; conditions: time 5 day, read-out: Ratio CC50/EC50; outline: as §1
[4] = tested on: Human immunodeficiency virus; experiment: Antiviral activity against HIV; assay type: functional, organism-based
[5] = tested on: Reovirus sp.; experiment: Antiviral activity against Reovirus-1; assay type: functional, organism-based
[6] = tested on: Human respirovirus 3; experiment: Antiviral activity against Parainfluenza-3 virus; assay type: functional, organism-based
[7] = tested on: Herpes simplex virus unknown type; experiment: Antiviral activity against Herpes simplex virus; assay type: functional
[8] = tested on: Coxsackievirus B4; experiment: Antiviral activity against Coxsackie B4 virus; assay type: functional, organism-based
[9] = tested on: Respiratory syncytial virus; experiment: Antiviral activity against Respiratory syncytial virus; assay type: functional, organism-based
[10] = tested on: Punta Toro virus; experiment: Antiviral activity against Punta Toro virus; assay type: functional, organism-based
[11] = Antiviral activity against Human coronavirus 229E infected in human embryonic lung fibroblast cells assessed as reduction in virus-induced cytopathic effect incubated for 5 days by MTS cell viability assay; assay type: functional, cell-based; conditions: 120 h; outline: as §1
[12] = tested on: Vaccinia virus; experiment: Antiviral activity against Vaccinia virus; assay type: functional, organism-based; conditions: Orthopoxvirus vaccinia
[13] = tested on: Vesicular stomatitis virus; experiment: Antiviral activity against Vesicular stomatitis virus; assay type: functional, organism-based
[14] = Cytotoxicity against mock-infected human embryonic lung fibroblast cells incubated for 5 days by MTS assay; assay type: cell-based; conditions: time 5 day; outline: as §1
[15] = tested on: Human adenovirus 2; experiment: Antiviral activity against Adenovirus; assay type: functional
[16] = tested on: Influenza A virus; experiment: Antiviral activity against Influenza virus; assay type: functional
[17] = tested on: Yellow fever virus; experiment: Antiviral activity against Yellow fever virus; assay type: functional, organism-based

C=C(C)[C@@H]1CC[C@]2(C(=O)O)CC[C@]3(C)[C@H](CC[C@@H]4[C@@]5(C)Cc6nnn(Cc7ccc(F)cc7)c6C(C)(C)[C@@H]5CC[C@]43C)[C@@H]12
9.3 µM: CC50 at 120 h [14]
2.2 µM: EC50 [11]
inactive: Activity [2] | Activity [4] | Activity [5] | Activity [6] | Activity [7] | Activity [8] | Activity [9] | Activity [10] | Activity [12] | Activity [13] | Activity [15] | Activity [16] | Activity [17]
0.88 µM: EC50 [1]
4: selectivity ratio at 120 h [3]

C=C(C)[C@@H]1CC[C@]2(C(=O)O)CC[C@]3(C)[C@H](CC[C@@H]4[C@@]5(C)Cc6nnn([C@H](C)c7ccccc7)c6C(C)(C)[C@@H]5CC[C@]43C)[C@@H]12
> 91: selectivity ratio at 120 h [3]
1.1 µM: EC50 [11]
> 100 µM: CC50 at 120 h [14]
inactive: Activity [2] | Activity [4] | Activity [5] | Activity [6] | Activity [7] | Activity [8] | Activity [9] | Activity [10] | Activity [12] | Activity [13] | Activity [15] | Activity [16] | Activity [17]
0.67 µM: EC50 [1]

C=C(C)[C@@H]1CC[C@]2(C(=O)O)CC[C@]3(C)[C@H](CC[C@@H]4[C@@]5(C)Cc6nnn(Cc7ccc8c(c7)OCO8)c6C(C)(C)[C@@H]5CC[C@]43C)[C@@H]12
inactive: Activity [2] | Activity [4] | Activity [5] | Activity [6] | Activity [7] | Activity [8] | Activity [9] | Activity [10] | Activity [12] | Activity [13] | Activity [15] | Activity [16] | Activity [17]
1.5 µM: EC50 [1]
1.9 µM: EC50 [11]
8: selectivity ratio at 120 h [3]
15 µM: CC50 at 120 h [14]

C=C(C)[C@@H]1CC[C@]2(C(=O)O)CC[C@]3(C)[C@H](CC[C@@H]4[C@@]5(C)Cc6nnn(Cc7ccc(C)cc7)c6C(C)(C)[C@@H]5CC[C@]43C)[C@@H]12
inactive: Activity [2] | Activity [4] | Activity [5] | Activity [6] | Activity [7] | Activity [8] | Activity [9] | Activity [10] | Activity [12] | Activity [13] | Activity [15] | Activity [16] | Activity [17]
6.2 µM: EC50 [11]
3.3 µM: EC50 [1]
57 µM: CC50 at 120 h [14]
9: selectivity ratio at 120 h [3]

C=C(C)[C@@H]1CC[C@]2(C(=O)O)CC[C@]3(C)[C@H](CC[C@@H]4[C@@]5(C)Cc6nnn(Cc7ccc(C(F)(F)F)cc7)c6C(C)(C)[C@@H]5CC[C@]43C)[C@@H]12
≥ 47 µM: CC50 at 120 h [14]
inactive: Activity [2] | Activity [4] | Activity [5] | Activity [6] | Activity [7] | Activity [8] | Activity [9] | Activity [10] | Activity [12] | Activity [13] | Activity [15] | Activity [16] | Activity [17]
> 10: selectivity ratio at 120 h [3]
4.8 µM: EC50 [11]
3.6 µM: EC50 [1]

C=C(C)[C@@H]1CC[C@]2(C(=O)O)CC[C@]3(C)[C@H](CC[C@@H]4[C@@]5(C)Cc6nnn(CCc7c[nH]c8ccc(OC)cc78)c6C(C)(C)[C@@H]5CC[C@]43C)[C@@H]12
0.88 µM: EC50 [11]
8.9 µM: CC50 at 120 h [14]
inactive: Activity [2] | Activity [4] | Activity [5] | Activity [6] | Activity [7] | Activity [8] | Activity [9] | Activity [10] | Activity [12] | Activity [13] | Activity [15] | Activity [16] | Activity [17]
0.3 µM: EC50 [1]
10: selectivity ratio at 120 h [3]

C=C(C)[C@@H]1CC[C@]2(C(=O)O)CC[C@]3(C)[C@H](CC[C@@H]4[C@@]5(C)Cc6nnn(Cc7ccco7)c6C(C)(C)[C@@H]5CC[C@]43C)[C@@H]12
8: selectivity ratio at 120 h [3]
20 µM: CC50 at 120 h [14]
inactive: Activity [2] | Activity [4] | Activity [5] | Activity [6] | Activity [7] | Activity [8] | Activity [9] | Activity [10] | Activity [12] | Activity [13] | Activity [15] | Activity [16] | Activity [17]
1.1 µM: EC50 [1]
2.6 µM: EC50 [11]

C=C(C)[C@@H]1CC[C@]2(CO)CC[C@]3(C)[C@H](CC[C@@H]4[C@@]5(C)CC[C@H](O)C(C)(C)[C@@H]5CC[C@]43C)[C@@H]12 [BETULIN]
> 100 µM: EC50 [11]
7.6 µM: CC50 at 120 h [14]
11 µM: EC50 [1]

C=C(C)[C@@H]1CC[C@]2(C(=O)O)CC[C@]3(C)[C@H](CC[C@@H]4[C@@]5(C)Cc6nnn(CCO)c6C(C)(C)[C@@H]5CC[C@]43C)[C@@H]12
inactive: Activity [2] | Activity [4] | Activity [5] | Activity [6] | Activity [7] | Activity [8] | Activity [9] | Activity [10] | Activity [12] | Activity [13] | Activity [15] | Activity [16] | Activity [17]
4.9 µM: CC50 at 120 h [14]
1.5: selectivity ratio at 120 h [3]
3.3 µM: EC50 [11]
2.2 µM: EC50 [1]

C=C(C)[C@@H]1CC[C@]2(C(=O)O)CC[C@]3(C)[C@H](CC[C@@H]4[C@@]5(C)Cc6nnn(Cc7cc(OC)cc(OC)c7)c6C(C)(C)[C@@H]5CC[C@]43C)[C@@H]12
1.6 µM: EC50 [1]
17 µM: CC50 at 120 h [14]
inactive: Activity [2] | Activity [4] | Activity [5] | Activity [6] | Activity [7] | Activity [8] | Activity [9] | Activity [10] | Activity [12] | Activity [13] | Activity [15] | Activity [16] | Activity [17]
7: selectivity ratio at 120 h [3]
2.4 µM: EC50 [11]

C=C(C)[C@@H]1CC[C@]2(C(=O)O)CC[C@]3(C)[C@H](CC[C@@H]4[C@@]5(C)Cc6nnn(Cc7ccc(N(C)C)cc7)c6C(C)(C)[C@@H]5CC[C@]43C)[C@@H]12
16 µM: CC50 at 120 h [14]
31: selectivity ratio at 120 h [3]
0.51 µM: EC50 [1]
inactive: Activity [2] | Activity [4] | Activity [5] | Activity [6] | Activity [7] | Activity [8] | Activity [9] | Activity [10] | Activity [12] | Activity [13] | Activity [15] | Activity [16] | Activity [17]
0.54 µM: EC50 [11]

CC(C)[C@@H]1CC[C@]2(C)CC[C@]3(C)[C@H](CC[C@@H]4[C@@]5(C)Cc6nnn([C@@H](C)c7ccccc7)c6C(C)(C)[C@@H]5CC[C@]43C)[C@@H]12
inactive: Activity [2] | Activity [4] | Activity [5] | Activity [6] | Activity [7] | Activity [8] | Activity [9] | Activity [10] | Activity [12] | Activity [13] | Activity [15] | Activity [16] | Activity [17]

C=C(C)[C@@H]1CC[C@]2(C(=O)O)CC[C@]3(C)[C@H](CC[C@@H]4[C@@]5(C)CCC(=O)C(C)(C)[C@@H]5CC[C@]43C)[C@@H]12 [BETUNOLIC ACID]
> 100 µM: EC50 [1] | EC50 [11] | CC50 at 120 h [14]

C=C(C)[C@@H]1CC[C@]2(C(=O)O)CC[C@]3(C)[C@H](CC[C@@H]4[C@@]5(C)Cc6nnn(CC7CCCCC7)c6C(C)(C)[C@@H]5CC[C@]43C)[C@@H]12
inactive: Activity [2] | Activity [4] | Activity [5] | Activity [6] | Activity [7] | Activity [8] | Activity [9] | Activity [10] | Activity [12] | Activity [13] | Activity [15] | Activity [16] | Activity [17]
14 µM: EC50 [1]
79 µM: CC50 at 120 h [14]
13 µM: EC50 [11]
